Compound activity from PubChem.
Rows were chosen to be rich in hits. Some 0.89% of all compounds tested hit in one or more screens of this group.
Arr AP2 block: inhibitors of beta-arrestin/AP2 binding, primary screen, biochemical, GPCR trafficking, flow cytometry; FITC-arrestin peptide / GST-AP2 beads; AP2 beta2 appendage carries R879A mutation; inhibition, % at 10 µM; 0.31% of 340,000 active;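 active = inhibition above a set limit, near 3 SD of compounds lacking own fluorescence, cut at about 54% in these data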
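Test system: GST-tagged AP2 beta2-adaptin appendage (R879A) on 4 µm glutathione beads; also added: fluorescein-tagged arrestin peptide at 50 nM final; timing: 12 min plus 1 h, RT; signal: flow cytometry, FL1 (488/535 nm); read-out: percent drop in bead-associated FITC signal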
ABCB6 inh 2: ABCB6 transporter inhibitors, primary screen, K562-ABCB6 cells, flow cytometry, MLPCN library | ATP-binding cassette sub-family B member 6 (Homo sapiens), Q9NP58 | K562-ABCB6 porphyrin accumulation, 1 h; hits give low values | fluorescence ratio to DMSO, % at 10 µM | 0.19% of 360,000 active;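 active = fluorescence ratio to DMSO below 75%, the collection mean minus 3 SD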;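 also: signal is porphyrin accumulated inside mitochondria; lower ratio means ABCB6 inhibition with less porphyrin fluorescence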
hiPSC survival: enhancers of single-cell hiPSC survival, primary screen, ATPlite luminescence; 0.044% of 360,000 active; AID 602274, 2012; survival enhancement, % at 20 µM; 100% = ROCK inhibitor wells, 0% = DMSO; in the data active = survival enhancement above about 18%;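 also: cells exposed to compounds for 16 hours before the ATP read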
PG9 binder: binders of HIV-1 gp120 antibody PG9, primary screen, biochemical, TR-FRET | HIV-1 gp120 / PG9 antibody interaction | TR-FRET gp120-PG9 antibody binding | inhibition, % at 6.7 µM | 0.43% of 360,000 active; in the data active = inhibition above about 8.5%
Arr AP2 CP1: inhibitors of arrestin peptide binding to AP2, confirmation, biochemical, cherry pick 1, flow cytometry beads | inhibition, % at 10 µM | shares compounds with Arr AP2 block | GST-AP2 beads, FITC arrestin peptide binding; GST-fused beta2-adaptin appendage, R879A mutant | 2% of 1,300 active;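 active = inhibition above a set limit, roughly 3 SD of non-fluorescent compound noise, cut at about 38% in these data; inactive = inhibition at or below that limit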;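 also: loss of bead fluorescence from 50 nM FITC arrestin peptide bound to appendage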
Target sequence (P63010 whole entry, looked up, the tested form may be a part, one chain of several): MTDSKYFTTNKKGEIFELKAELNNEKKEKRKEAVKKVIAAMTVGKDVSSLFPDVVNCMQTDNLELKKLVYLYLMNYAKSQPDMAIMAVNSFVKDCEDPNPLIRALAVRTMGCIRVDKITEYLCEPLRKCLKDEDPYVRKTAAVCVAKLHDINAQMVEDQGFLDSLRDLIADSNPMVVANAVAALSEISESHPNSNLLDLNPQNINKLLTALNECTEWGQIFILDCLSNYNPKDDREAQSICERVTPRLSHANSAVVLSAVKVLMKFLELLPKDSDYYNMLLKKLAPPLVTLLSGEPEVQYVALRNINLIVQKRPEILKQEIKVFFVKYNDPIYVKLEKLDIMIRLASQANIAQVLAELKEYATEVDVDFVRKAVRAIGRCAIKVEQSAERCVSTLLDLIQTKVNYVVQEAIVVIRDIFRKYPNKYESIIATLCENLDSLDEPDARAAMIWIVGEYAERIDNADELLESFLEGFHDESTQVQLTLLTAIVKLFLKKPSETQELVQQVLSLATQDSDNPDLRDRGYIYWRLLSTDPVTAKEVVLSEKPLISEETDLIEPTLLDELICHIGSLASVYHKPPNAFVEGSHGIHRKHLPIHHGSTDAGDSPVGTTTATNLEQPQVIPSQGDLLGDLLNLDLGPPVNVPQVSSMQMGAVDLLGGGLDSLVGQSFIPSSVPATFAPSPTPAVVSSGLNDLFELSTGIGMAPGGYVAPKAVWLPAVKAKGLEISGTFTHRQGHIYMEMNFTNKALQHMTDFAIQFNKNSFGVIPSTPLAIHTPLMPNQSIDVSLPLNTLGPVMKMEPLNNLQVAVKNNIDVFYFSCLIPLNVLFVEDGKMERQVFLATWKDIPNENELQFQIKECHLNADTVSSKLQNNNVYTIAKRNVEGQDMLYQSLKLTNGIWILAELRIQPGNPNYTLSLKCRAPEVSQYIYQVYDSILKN
GST-FITC bead: GST-fluorescein capture on glutathione beads, confirmation, artefact control for arrestin-AP2 inhibitor project, biochemical, cherry pick 1, flow cytometry | shares compounds with Arr AP2 block | inhibition, % at 10 µM | GST-fluorescein binding to GSH beads, fluorescence, counter-screen | 2% of 1,300 active;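 active = inhibition above 50%, about 3 SD of the inhibition seen with non-fluorescent compounds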;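 also: fluorescein maleimide labelled GST captured on 4 micron glutathione beads; higher means more loss of bead fluorescence from quenching or blocked binding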
ABCB6 blocker 1: ABCB6 transporter inhibitors, confirmation, K562-ABCB6 cells, flow cytometry, cherry pick 1. shares compounds with ABCB6 inh 2. K562-ABCB6 porphyrin accumulation, 1 h; hits give low values. ratio response (% of DMSO), % at 10 µM. 700 tested, under 10 active;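 active = repeat-averaged ratio response below 75% of DMSO, the collection mean minus 3 SD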;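 also: median porphyrin fluorescence at 575 nm with 488 nm excitation from mitochondria; lower ratio means less porphyrin signal so ABCB6 inhibition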
PG9 bind confirm: binders of anti-gp120 antibody PG9, confirmation, biochemical, TR-FRET; shares compounds with PG9 binder; TR-FRET PG9 antibody binding; inhibition, % at 6.7 µM; 90% of 1,500 active; in the data active = inhibition above about 9%
PGV04 counter: binders of control antibody PGV04, counter-screen for PG9 antibody binder project, biochemical, TR-FRET, distinct HIV envelope site; shares compounds with PG9 binder; TR-FRET PGV04 antibody-gp120 binding; inhibition, % at 6.7 µM; 95% of 1,500 active; in the data active = inhibition above about 9.5%
Numbers stand for hits; - = inactive; . = no result given; ! = repeats disagree.

SMILES | Arr AP2 block | ABCB6 inh 2 | hiPSC survival | PG9 binder | others
CCn1c(O)c(C=Nc2ccc(S(N)(=O)=O)cc2)c(=O)n(CC)c1=S | - | - | - | 54 | PG9 bind confirm=69;PGV04 counter=86
O=C(NCCO)c1nsnc1NCCCl | 58 | - | - | - | Arr AP2 CP1=-;GST-FITC bead=-
CCCCCn1c(=O)c(C(=O)Nc2ccccc2S(N)(=O)=O)c(O)c2ccccc21 | - | - | - | 69 | PG9 bind confirm=79;PGV04 counter=83
C=C1C(=O)OC2CC(C)C3C=CC(=O)C3(C)C(O)C12 (stereo not drawn) | - | - | 50 | .
O=C(NCCN1CCC2(CC1)C(=O)NCN2c1ccccc1)c1ccc(F)cc1 | . | . | . | -
CCn1c(O)c(C=Nc2ccc(S(N)(=O)=O)cc2)c(=O)[nH]c1=S | - | - | - | 25 | PG9 bind confirm=92;PGV04 counter=92
CN1CC[C@@H]2CN[C@H](c3ccccc3)C[C@@H]21 | . | . | . | -
CCn1c(O)c(C=NCc2ccccc2)c(=O)[nH]c1=S | - | - | - | 11 | PG9 bind confirm=28;PGV04 counter=37
CC(C)C[C@H]1C(=O)N2CCC[C@H]2[C@]2(O)O[C@](NC(=O)[C@@H]3C=C4c5cccc6[nH]cc(c56)C[C@H]4N(C)C3)(C(C)C)C(=O)N12 | - | - | - | .
Cn1cc(/C=C2\C(=O)NC(=O)N(c3ccccc3)C2=O)c2ccccc21 | - | - | - | 11 | PG9 bind confirm=-;PGV04 counter=20
CCOC(=O)c1c(/N=C/c2c(O)n(-c3ccc(F)cc3)c(=S)[nH]c2=O)sc2c1CCCC2 | - | - | - | -
O=c1c2ccccc2[se]n1-c1ccccc1 | 92 | - | - | - | Arr AP2 CP1=125!;GST-FITC bead=-
O=C(c1ccc(Cl)cc1)C12CN3CN(CN(C3)C1)C2 | 105 | - | - | - | Arr AP2 CP1=-;GST-FITC bead=-
CNc1cc(Cl)c2nonc2c1[N+](=O)[O-] | - | - | 48 | -
CN1CCN(c2ccc(N)cc2Cl)CC1 | 59 | - | - | - | Arr AP2 CP1=-;GST-FITC bead=52
CC[C@@H](CO)NC(=O)[C@@H]1C=C2c3cccc4[nH]cc(c34)C[C@H]2N(C)C1 | - | - | - | 16 | PG9 bind confirm=21;PGV04 counter=33
C[N+]12CCC(CC1)C(=C(c1ccccc1)c1ccccc1)C2 | 66 | - | - | - | Arr AP2 CP1=-;GST-FITC bead=-
CC[N+]12CCC(CC1)C(=C(c1ccccc1)c1ccccc1)C2 | - | - | - | -
CCN(CC)c1nc2c(C)cccn2c(=O)c1C=C1C(=O)NC(=O)NC1=O | - | 38 | - | -
Cc1cccc(-n2c(O)c(C=Nc3ccc(S(N)(=O)=O)cc3)c(=O)[nH]c2=O)c1 | - | - | - | -
C=C1[C@@H](C)[C@H]2[C@H](Cc3ccccc3)NC(=O)[C@]23OC(=O)/C=C/[C@H](O)CCC[C@@H](C)C/C=C/[C@H]3[C@@H]1O | - | - | 40 | -
CN1C(=O)C(=Cc2ccc(Sc3ccccc3)o2)C(=O)N(C)C1=O | - | - | - | -
Cc1ccc([C@@H]2C[C@H]3[C@@H](CN2S(=O)(=O)c2ccc(Cl)cc2)C(=O)C[C@@H](c2ccccc2F)N3S(=O)(=O)c2ccc(C)cc2)cc1 | . | - | - | -
N#CCCC#N | . | . | . | -
O=C(NC1CCCCC1)N1Cc2cc(Br)ccc2-n2nncc2C1 | . | . | . | -
SMILES | Arr AP2 block | ABCB6 inh 2 | hiPSC survival | PG9 binder | others
CCOc1cc2c(cc1OCC)-n1cccc1C(c1ccccc1OC)NC2 (stereo not drawn) | - | 73 | - | - | ABCB6 blocker 1=-
C[C@@H]1CN([C@H](C)CO)C(=O)c2c(c3ccccc3n2C)-c2ccccc2CO[C@H]1CN(C)Cc1ccc2c(c1)OCCN2C | . | - | - | -
O=c1c2ccccc2nc(-c2ccccc2)n1-c1ccccc1 | - | - | - | -
Cc1cc([N+](=O)[O-])c(Cl)cc1NC(=O)C(C)C | - | - | - | -
Cc1nc(N2CCN(Cc3ccc4c(c3)OCO4)CC2)[nH]c(=O)c1C | - | - | - | -
CC[C@@H](CO)NC(=O)[C@@H]1C=C2c3cccc4c3c(cn4C)C[C@H]2N(C)C1 | - | - | - | -
CCC(CO)NC(=O)C1C=C2c3cccc4[nH]cc(c34)CC2N(C)C1 (stereo not drawn) | - | - | - | 14 | PG9 bind confirm=12;PGV04 counter=15
c1ccc(-c2nc3ccccc3nc2-c2ccc(CN3CCC(n4nnc5ccccc54)CC3)cc2)cc1 | . | . | . | -
CN1C(=O)N(C)C(=O)C2(Cc3cc(NC(=O)c4ccccc4Cl)ccc3N3CCCC32)C1=O (stereo not drawn) | 56 | - | - | - | Arr AP2 CP1=-;GST-FITC bead=-
O=C(c1ccccc1)N1Cc2cc(Br)ccc2-n2nncc2C1 | . | . | . | -
O=C(NCCN1CCC2(CC1)C(=O)NCN2c1ccccc1)c1cccs1 | . | . | . | -
Cc1c(C=C2C(=O)NC(=O)NC2=O)c(=O)n(-c2ccccc2)n1C | - | - | - | -
CCOC(=O)c1c(/N=C/c2c(O)n(-c3ccccc3F)c(=S)[nH]c2=O)sc2c1CCCC2 | 84 | - | - | - | Arr AP2 CP1=-;GST-FITC bead=-
Cc1cc(N2CCNC[C@H]2C)ccc1N1CC[C@H](O)C1 | . | . | . | -
NS(=O)(=O)c1ccc(N=Cc2c(O)n(C3CCCCC3)c(=O)n(C3CCCCC3)c2=O)cc1 | - | - | - | -
CCCOC(=O)COc1cc(C)cc2oc(=O)c3c(c12)CCC3 | - | - | - | 9.9 | PG9 bind confirm=23;PGV04 counter=30
CN1C(=O)C(=Cc2ccc(Sc3ccccc3)o2)C(=O)N(C)C1=S | - | 11 | - | -
C=C1C(C)C2C(Cc3ccccc3)NC(=O)C23C(OC(C)=O)C=CC(C)(O)CC(C)CC=CC3C1O (stereo not drawn) | - | - | 60 | -
CC(=O)C1=C(C)OC2=C(C(=O)CCC2)[C@@]12C(=O)N(C)c1ccccc12 | . | . | . | -
